From PubChem
This is a sample that favours compounds with a hit; in the whole collection about 1.7% have one here.
HNF4A DNA FP = change in binding of human HNF4 alpha to DNA. P41235. HNF4a-FITC DNA binding, fluorescence polarization, 1 h. activity change, % at 10 µM. hit rate 0.3% among 360,000. AID 1224865; in the data active = activity change above about 30%, passing the limit was not always enough
Target sequence (P41235 whole entry, looked up): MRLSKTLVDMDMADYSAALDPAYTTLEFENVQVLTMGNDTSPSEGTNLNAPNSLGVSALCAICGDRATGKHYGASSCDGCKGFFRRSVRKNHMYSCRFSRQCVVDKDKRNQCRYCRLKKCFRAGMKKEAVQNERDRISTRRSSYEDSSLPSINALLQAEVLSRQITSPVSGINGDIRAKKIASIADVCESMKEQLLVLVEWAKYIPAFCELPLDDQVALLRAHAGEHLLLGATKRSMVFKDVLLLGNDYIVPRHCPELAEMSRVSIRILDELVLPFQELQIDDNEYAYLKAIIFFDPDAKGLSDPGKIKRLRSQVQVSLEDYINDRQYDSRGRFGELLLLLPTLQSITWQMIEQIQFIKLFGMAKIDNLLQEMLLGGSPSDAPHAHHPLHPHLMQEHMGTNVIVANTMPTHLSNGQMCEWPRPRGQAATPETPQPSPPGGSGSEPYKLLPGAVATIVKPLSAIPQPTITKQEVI
TPT1 inhibitor = blocks Candida albicans tRNA 2'-phosphotransferase; recombinant caTPT1, FP RNA substrate dephosphorylation; inhibition, % at 5 µM; hit rate 0.81% among 300,000; AID 1962;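 active = inhibition above the mean of all tested compounds plus 3 SD, set per screening campaign, cut at about 24% in these data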;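 note: plate controls were DMSO alone for no effect and ferristatin control at 100 nM for full effect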
IDE cell inh = inhibits human insulin-degrading enzyme in HEK cells. FAbetaB cleavage, fluorescence polarization. AID 434962. hit rate 0.41% among 320,000. inhibition, % at 5.59 µM. P14735;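 active = percent inhibition above the average of all tested compounds plus 3 SD, set per screening campaign, cut at about 16% in these data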;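 note: IDE supplied by intact live HEK cells; FP after avidin binding of uncleaved biotin substrate so inhibition keeps polarization high; 0% = DMSO wells and 100% = 60 µM reference IDE inhibitor Ii1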
Rpn11 inh = inhibitors of human proteasome Rpn11; O00487; human 26S proteasome, Ub4-pepOG fluorescence polarization; 20S core pre-blocked with epoxomicin; inhibition, % at 20 µM; hit rate 0.59% among 360,000; AID 588493;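 active = inhibition at 20 µM, scaled to each plate's controls, above about 33%, limit read from the data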
IDE cell activ = activators of human insulin-degrading enzyme in cells | HEK cells, FAbeta-B cleavage, fluorescence polarization; 0% vehicle, 100% cell-free pure enzyme wells | activation, % at 5.96 µM | hit rate 0.073% among 340,000 | AID 493087;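 active = activation above the mean of all tested compounds plus 3 SD, set per screening campaign, cut at about 17% in these data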
CSN deneddyl inh = CSN deneddylation inhibition | Q92905 | Purified CSN, SCF-Nedd8-OG deneddylation, fluorescence polarization | inhibition, % at 12.5 µM | hit rate 0.38% among 360,000;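 active = pattern-corrected inhibition above about 35%, with an unprinted fluorescence ratio check between 0.5 and 1.5, limit read from the data, passing the limit was not always enough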;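 note: 0% = enzyme with substrate and 100% = substrate without enzyme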
Target sequence (Q92905 whole entry, looked up, one chain of several): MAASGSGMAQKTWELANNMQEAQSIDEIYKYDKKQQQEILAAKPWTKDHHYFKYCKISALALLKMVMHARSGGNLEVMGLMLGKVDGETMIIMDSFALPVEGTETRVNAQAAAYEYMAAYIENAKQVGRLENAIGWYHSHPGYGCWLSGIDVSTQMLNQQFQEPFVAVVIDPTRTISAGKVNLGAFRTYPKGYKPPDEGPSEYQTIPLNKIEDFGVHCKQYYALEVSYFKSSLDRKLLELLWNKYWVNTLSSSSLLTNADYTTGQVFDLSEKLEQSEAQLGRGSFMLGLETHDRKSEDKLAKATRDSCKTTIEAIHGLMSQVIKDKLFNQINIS
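Assay system: HEK293T-derived human Csn5 enzyme; quantity: 0.24 nM enzyme; medium: Tris/NaCl/DTT buffer, pH 7.5; also added: substrate SCFSkp2-Nedd8OG, 10 nM; doses: 12.5 µM compound; schedule: 90 min reaction at room temperature; signal: FP; read-out: % inhibition of substrate cleavage by Csn5; benchmarks: substrate-only high control, full reaction low control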
Rpn11 inh conf = confirmation of human proteasome Rpn11 inhibitors. shares compounds with Rpn11 inh. purified human 26S proteasome, Ub4-pepOG fluorescence polarization; proteasome pretreated with epoxomicin. inhibition, % at 20 µM. hit rate 29% among 1,900. AID 602318
MMP-2 counter = counter-screen for RPN11 inhibitors: inhibition of human MMP-2. inhibition, % at 20 µM. recombinant MMP-2, FRET peptide cleavage fluorescence. shares compounds with Rpn11 inh. hit rate 4% among 1,900;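 note: human MMP-2 activated beforehand with APMA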
Thrombin FP = blocks bovine thrombin, flagging nonselective RPN11 hits. shares compounds with Rpn11 inh. bovine thrombin cleavage of Ub4-pepOG, fluorescence polarization. inhibition, % at 20 µM. hit rate 13% among 1,900;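 active = mean inhibition at least 40% at 20 µM, or signal 3 deviations below plate average, so some actives read negative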;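 note: plate controls were thrombin with DMSO for no effect and buffer wells lacking thrombin for full effect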
* hit, by the source's call; nt = no result given; + = active, no number; ! = not confirmed by another sample. Cut-off read from the data, not from the text of the source, unless noted: active = inhibition above about 40%; inactive = the rest.

SMILES | HNF4A DNA FP | TPT1 inhibitor | IDE cell inh | Rpn11 inh | IDE cell activ | CSN deneddyl inh | Rpn11 inh conf | MMP-2 counter | Thrombin FP
CCN(CC)Cc1c(C(=O)N/N=C/c2ccncc2)nnn1-c1nonc1N | 50.0* | -3.8 | 3.5 | + | 4.9 | 2.3 | -9.0 | 8.0 | -3.8
COc1ccccc1NC(=O)Cn1c(CCC(=O)O)ccc1-c1ccc(C)cc1 | 4.1 | 3.2 | -3.8 | 8.1 | -2.5 | -10.9 | nt | nt | nt
COc1ccc(/C=C/C(=O)c2ccc(C(=O)/C=C/c3ccc(OC)c(OC)c3)cc2)cc1OC | 12.6 | nt | nt | 55.8* | 2.9 | 24.2 | 36.1 | -20.4 | 1.9
CSc1ccc(CCNC(=O)c2cccc3c2C(=O)N(C2CCCCC2)C3)cc1 | -1.4 | -0.9 | 2.3 | 8.8 | 4.9 | -3.2 | nt | nt | nt
CC(C)C[C@H]1CN([C@@H](Cc2ccccc2)CN2CCC[C@H]2CN2C(=O)C(=O)NC[C@@H]2Cc2ccc(O)cc2)C(=O)C(=O)N1CCc1ccccc1 | -0.9 | nt | nt | nt | nt | -4.3 | nt | nt | nt
CCOc1ccc2nc(N3CCCCCC3)sc2c1 | 0.7 | 0.7 | 6.9 | -2.7 | 2.6 | 3.5 | nt | nt | nt
Cc1nc2ccc(C(=O)NC(C)(C)C)cn2c1N(C)C(=O)CCc1ccccc1 | -1.7 | nt | nt | -1.3 | nt | -2.5 | nt | nt | nt
Cc1ccnc(NC(=O)Nc2ccc3c(c2)N(C)C(=O)CS3)c1 | 13.9 | 3.6 | 3.0 | 83.6* | 3.0 | 13.3 | 18.9 | -49.2 | 15.4
O=C(O)c1ccc(/C=C/c2nc3sc4c(c3c(=O)[nH]2)CCC4)cc1 | 2.5 | 1.7 | 6.8 | 73.2* | -9.7 | 6.8 | 90.8* | -57.1 | 40.0*
COc1ccc2nc(/C(C#N)=C\c3ccc(C(=O)O)cc3)[nH]c2c1 | 13.2 | 22.9 | 8.7 | 43.0* | -2.3 | 11.1 | 32.9 | -23.4 | 26.5
C#CCOCCOCCOCCNc1nc(N2CCN(C(=O)CCCCCCCCCCNC(=O)[C@H]([C@@H](C)CC)n3cc(CCCCN=C(N)N)nn3)CC2)nc(N2CCN(C(=O)CCCCCCCCCCNC(=O)[C@H](CCCCN)n3cc(C)nn3)CC2)n1 | nt | -1.2 | -3.5 | nt | nt | nt | nt | nt | nt
CC(N)C(=O)NC(C(=O)NC(C)C(=O)Nc1cccc2ccccc12)C(C)C (stereo not given) | 1.9 | nt | nt | 0.3 | nt | 4.3 | nt | nt | nt
CCN(C(=O)Cn1c(=O)oc2ccccc21)c1ccc(C)c(C)c1 | 2.3 | -2.3 | -4.0 | -3.0 | 3.5 | -8.9 | nt | nt | nt
N#C/C(=C/c1ccco1)c1nc2ccccc2s1 | 3.9 | 13.9 | 10.6 | 19.4 | -0.2 | 3.0 | nt | nt | nt
N#CC(=C=[N-])c1nc2ccccc2nc1-[n+]1ccccc1 | 32.1 | 1.5 | 4.6 | 44.9*! | 2.7 | 44.2* | -8.3 | -27.7 | -3.2
CCc1ccc(-n2cccc2/C=C2/C(=N)N3C(=NC2=O)SN=C3S(C)(=O)=O)cc1 | 11.0 | 13.7 | 7.6 | 60.1* | 0.7 | 23.0 | 64.4* | -0.3 | 45.0*
O=C(N/N=C\c1ccc(-c2ccc([N+](=O)[O-])cc2)o1)C1COc2ccccc2O1 (stereo not given) | 9.7 | 21.6 | -0.4 | 39.2* | 3.2 | -11.6 | 46.5* | 4.9 | -22.6
CN(C)c1ccc(/C=N/NC(=O)C2COc3ccccc3O2)o1 (stereo not given) | -3.2 | 0.3 | -7.4 | -2.2 | -3.6 | 1.5 | nt | nt | nt
CCOC(=O)c1cccnc1NC(=O)c1ccccc1 | 3.1 | 0.5 | 3.0 | -1.7 | 5.7 | 1.2 | nt | nt | nt
COc1ccc(NS(=O)(=O)c2ccc(N3CC(O)=C(c4ccccc4)C3=N)cc2)cc1 | -3.3 | -3.8 | -1.5 | 1.3 | 2.3 | 3.0 | nt | nt | nt
COc1ccc(-n2c(SCC(=O)NCC3CCCO3)nc3ccccc3c2=O)cc1Cl (stereo not given) | 36.8 | nt | nt | 47.2* | nt | 9.1 | 34.2 | -23.0 | 13.7
COc1ccccc1Cc1c(-c2cccc(Br)c2)nc2ccc(Cl)cn12 | 33.9 | nt | nt | 57.5* | nt | 14.7 | 60.2* | -8.1 | 39.3
O=C(N/N=C/c1ccccc1Br)c1cccc(S(=O)(=O)N2CCOCC2)c1 | 0.8 | nt | -0.8 | -6.8 | -3.2 | -3.8 | nt | nt | nt
COc1ccc(S(=O)(=O)N2CCC(C(=O)N[C@@H](C)C(=O)NCc3ccco3)CC2)cc1 | -1.8 | nt | nt | 6.7 | nt | -1.6 | nt | nt | nt
Cc1nc2sc(-c3ccccc3)cc2c(=O)[nH]1 | 13.5 | 6.9 | 0.5 | 47.9* | 1.0 | -0.8 | 10.5 | -24.4 | -1.1
SMILES | HNF4A DNA FP | TPT1 inhibitor | IDE cell inh | Rpn11 inh | IDE cell activ | CSN deneddyl inh | Rpn11 inh conf | MMP-2 counter | Thrombin FP
O=C(Nc1ccccc1)c1cnc2ccccc2n1 | -2.5 | -3.1 | 1.9 | 127.7* | 0.0 | 7.3 | -1.4 | -18.8 | -9.5
COc1ccc2c(Cl)c(C(=O)N/N=C/c3c(C)[nH]c4ccccc34)sc2c1 | 18.6 | 17.0 | -2.4 | 71.9* | 3.2 | 14.4 | 99.0* | -15.5 | 52.9*
CCCCCCCC(=O)NNC(=O)Cc1ccccc1 | 1.5 | -0.7 | 1.6 | -1.4 | 7.0 | -3.2 | nt | nt | nt
Cn1c(C(=O)NCCN2CCN(Cc3ccccc3)CC2)cc2c(=O)n(C)c3ccccc3c21 | 5.0 | -1.1 | -1.3 | -6.9 | -3.0 | 0.4 | nt | nt | nt
C=C(C)CSc1nc2sc3c(c2c(=O)n1C1CCCCC1)CCN(C)C3 | 15.2 | 19.0 | -0.4 | 59.5* | -3.5 | 1.9 | 17.6 | -21.9 | 5.8
O=C(N/N=C\c1ccc(OC(=O)c2cccs2)cc1)c1ccc(Cl)cc1 | 8.0 | -2.2 | 3.8 | 76.0* | -2.7 | 29.4 | 31.3 | 3.9 | -3.7
CC1CCC2C(=O)N(c3ccccc3OC(=O)c3ccccc3F)C(=O)C2C1 (stereo not given) | 0.9 | -1.4 | 1.3 | 0.2 | -4.4 | -0.7 | nt | nt | nt
O=C(N/N=C/c1ccc(Cl)c([N+](=O)[O-])c1)c1ccc2c(c1)OCCO2 | 4.3 | nt | nt | 127.1* | 1.7 | 26.8 | 36.3 | 54.4* | -0.6
CS(=O)(=O)C1=NSC2=NC(=O)/C(=C\c3cccn3-c3ccccc3Cl)C(=N)N21 | 12.4 | 16.6 | -0.9 | 58.8* | -0.7 | 30.8 | 78.7* | 3.2 | 38.9
COc1ccc(CCN2CC(C(=O)NCc3cc(C)on3)CCC2=O)cc1 (stereo not given) | 2.7 | nt | nt | -4.9 | -3.2 | -1.5 | nt | nt | nt
COc1ccc(Cc2c(-c3ccc(Cl)cc3)nc3c(C)cc(Br)cn23)c(C)c1 | 13.3 | nt | nt | 44.0* | nt | 8.9 | 28.1 | 23.0 | 21.1
CC1(C)Cc2c(C#N)c(SCCC#N)nc(N3CCOCC3)c2CS1 | -5.0 | -0.6 | 4.7 | 67.0* | -0.8 | -0.5 | 3.0 | -18.7 | -1.9
CC(C)CC1C(=O)N(Cc2cn(CC3CCCCC3)nn2)CCS(=O)(=O)N1Cc1ccc(-c2cccc(CO)c2)cc1 (stereo not given) | -2.5 | nt | nt | 10.2 | nt | 8.6 | nt | nt | nt
